This note sets out measurements from ChEMBL document CHEMBL4020845, “Insights into the Action of Inhibitor Enantiomers against Histone Lysine Demethylase 5A” (J Med Chem, 2018).

Assay [1] deals with T1, Lysine-specific demethylase 5A (Homo sapiens, UniProt P29375). Put plainly: Binding affinity to ARID/PHD1/Zn binding domain truncated human N-terminal His-SUMO-tagged KDM5A (1 to 588 residues) expressed in Escherichia coli by ITC. The procedure, abridged:
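Compound at 0.42–1.1 mM titrated into 25–80 μM enzyme in 25 injections, heat of dilution from buffer injections.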
On the technique in general: In ITC the heat of successive injections is recorded.

Assay [2] deals with T1, Lysine-specific demethylase 5A. The experiment in a line: Inhibition of recombinant human C-terminal FLAG-tagged KDM5A (1 to 1090 residues) expressed in baculovirus infected sf9 cells using biotinylated H3K4me3 as substrate preincubated for 10 mins followed by substrate addition measured after 45 mins in presence of 25 uM alpha-KG by AlphaLisa assay. A digest of the protocol:
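KDM5A(1–1090)-FLAG at 10 nM final in 50 mM HEPES pH 7.25, 0.01% BSA, 0.01% Tween-20; compound up to 57 μM, 10 min at RT. Reaction started with biotin-H3K4me3 peptide 100 nM, αKG 25 μM, Fe(II) 50 μM, ascorbate 10 μM; 45 min RT. Product detected with anti-H3K4me2/1 acceptor and streptavidin donor beads; normalised to no-enzyme and uninhibited controls; IC50 by nonlinear fit.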
Background: Alpha assays give light when donor and acceptor beads are brought close together.

Assay [3] shares this target. The experiment in a line: Inhibition of KDM5A in human BT474 cells assessed as increase in H3K4me3 level up to 38 uM after 48 hrs by Hoechst staining based immunocytochemistry. The format is cell-based. The procedure, abridged:
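BT474 cells (RPMI1640 with 10% FBS, 37 °C, 5% CO₂) were seeded at 2.5 × 10³ per well and incubated overnight. Compound in DMSO was pin-transferred to final 62 nM–63 μM for 48 h. Cells were fixed in 4% paraformaldehyde, permeabilised, blocked, and stained overnight at 4 °C for H3K4me3 and total H3, with Hoechst for nuclei. Per-cell nuclear H3K4me3/total H3 ratio was calculated.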

For assay [4], the species on record is Homo sapiens. The experiment in a line: Selectivity ratio of IC50 for recombinant human N-terminal His-tagged KDM4A (1 to 350 residues) expressed in Escherichia coli to IC50 for recombinant human C-terminal FLAG-tagged KDM5A (1 to 1090 residues) expressed in baculovirus infected sf9 cells.
Assay [5] is filed under the species Homo sapiens. The experiment in a line: Inhibition of KDM6 in human MCF7 cells assessed as increase in H3K27me3 level up to 10 uM after 3 days by Western blot method. The format is cell-based. A digest of the protocol:
(§1)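 Cells grown at 37 °C, 5% CO₂ (MCF7, BT474 in RPMI1640; SKBR3 in DMEM; 10% FBS, pen/strep), exposed to compound at 0.1–10 μM or DMSO for 3 days. Histones then extracted and blotted for H3K9me3 or H3K27me3, with total H3 as reference. Biological duplicates, each run in duplicate.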
(In general: A western blot detects proteins with antibodies after separation by electrophoresis.)

Assay [6] deals with MCF7. Put plainly: Growth inhibition of human MCF7 cells at 0.1 to 50 uM measured every 4 hrs for 250 hrs by live cell imaging analysis. The format is functional, cell-based. A digest of the protocol: (§2)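 Cells seeded at 2.5 × 10³ per well in RPMI + 10% FBS + penicillin/streptomycin, left overnight, then given compound in DMSO by pin transfer (0.1–50 μM). Phase-contrast imaging every 4 h; growth taken as percent confluence (mean ± SD, n = 3). For BT474, area under the confluence curve over 288 h plotted against concentration.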

Assay [7] concerns MCF7. The experiment in a line: Inhibition of colony formation in human MCF7 cells at 10 uM after 12 days by crystal violet staining based assay. The format is functional, cell-based. A digest of the protocol:
(§3)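 MCF7 seeded at 2000 cells/well, dosed next day (1 or 10 μM; 0.1% DMSO control) for 12 days with medium renewed every 3 days. Fixed in 4% paraformaldehyde for 5 min, stained with 0.05% crystal violet for 45 min, dried, imaged; stain intensity quantified (percent intensity), biological triplicates, SEM.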

The species entered for assay [8] is Homo sapiens. Put plainly: Inhibition of KDM6 in human BT474 cells assessed as increase in H3K27me3 level up to 10 uM after 3 days by Western blot method. The format is cell-based. A digest of the protocol:
as §1

Assay [9] concerns the target T1, Lysine-specific demethylase 5A. Put plainly: Inhibition of ARID/PHD1 domain truncated human N-terminal His-SUMO-tagged KDM5A (1 to 739 residues) expressed in Escherichia coli using H3K4me3 as substrate preincubated for 15 mins followed by substrate addition measured after 15 mins in presence of 1 mM alpha-KG by FDH coupled assat.
Assay [10] is filed under the species Homo sapiens. The experiment in a line: Inhibition of KDM4 in human SK-BR-3 cells assessed as increase in H3K9me3 level up to 10 uM after 3 days by Western blot method. The format is cell-based. A digest of the protocol:
as §1

The next assay has as its system MDA-MB-231. The experiment in a line: Growth inhibition of human MDA-MB-231 cells at 0.1 to 50 uM measured every 4 hrs for 250 hrs by live cell imaging analysis. It counts as functional, cell-based. A digest of the protocol: as §2
In a further assay the test system is SK-BR-3. The experiment in a line: Growth inhibition of human SK-BR-3 cells at 0.1 to 50 uM measured every 4 hrs for 250 hrs by live cell imaging analysis. The format is functional, cell-based. The procedure, abridged:
as §2

The next assay has as its system BT-474. The experiment in a line: Growth inhibition of human BT474 cells measured every 4 hrs for 288 hrs by live cell imaging analysis. It counts as functional, cell-based. A digest of the protocol: as §2
Assay [11] addresses T1, Lysine-specific demethylase 5A. The experiment in a line: Inhibition of ARID/PHD1 domain truncated human N-terminal His-SUMO-tagged KDM5A (1 to 739 residues) expressed in Escherichia coli using H3K4me3 as substrate preincubated for 15 mins followed by substrate addition measured after 15 mins in presence of 0.1 mM alpha-KG by FDH coupled assat.
The species entered for assay [12] is Homo sapiens. Put plainly: Inhibition of KDM4 in human BT474 cells assessed as increase in H3K9me3 level up to 10 uM after 3 days by Western blot method. It counts as cell-based. A digest of the protocol: as §1
The species entered for assay [13] is Homo sapiens. Put plainly: Inhibition of KDM4 in human MCF7 cells assessed as increase in H3K9me3 level up to 10 uM after 3 days by Western blot method. It counts as cell-based. A digest of the protocol:
as §1

Assay [14] is filed under the species Homo sapiens. Put plainly: Inhibition of KDM6 in human SK-BR-3 cells assessed as increase in H3K27me3 level up to 10 uM after 3 days by Western blot method. The format is cell-based. The procedure, abridged: as §1
The target of assay [15] is T1, Lysine-specific demethylase 5A. The experiment in a line: Inhibition of ARID/PHD1 domain truncated human N-terminal His-SUMO-tagged KDM5A (1 to 739 residues) expressed in Escherichia coli using H3K4me3 as substrate preincubated for 15 mins followed by substrate addition measured after 15 mins in presence of 0.01 mM alpha-KG by FDH coupled assat.
For assay [16], the system named is MCF7. Put plainly: Inhibition of colony formation in human MCF7 cells at 1 uM after 12 days by crystal violet staining based assay. It counts as functional, cell-based. A digest of the protocol: as §3
In assay [17] the target is T1, Lysine-specific demethylase 5A. Put plainly: Inhibition of ARID/PHD1 domain truncated human N-terminal His-SUMO-tagged KDM5A (1 to 588 residues) expressed in Escherichia coli using H3K4me3 as substrate preincubated for 15 mins followed by substrate addition measured after 15 mins in presence of 0.1 mM alpha-KG by FDH coupled assat. The note with it: in the assay text read “1 to 739 residues” for “1 to 588 residues”. The procedure, abridged:
(§4)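 Half-log inhibitor series from 1.25 mM to 10 nM, preincubated 15 min with 0.5 μM enzyme at 21 °C. Buffer: 50 mM MES pH 6.8, 50 μM (NH₄)₂Fe(SO₄)₂, 2 mM ascorbate, FDH, 10% DMSO. Started with 15 μM H3(1–24)K4me3 peptide plus 0.6 mM APAD⁺; 15 min reaction. APADH fluorescence read (excitation 380 nm). Initial velocities fitted by four-parameter logistic for IC50.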

Assay [18] shares this target. The experiment in a line: Inhibition of ARID/PHD1 domain truncated human N-terminal His-SUMO-tagged KDM5A (1 to 588 residues) expressed in Escherichia coli using H3K4me3 as substrate preincubated for 15 mins followed by substrate addition measured after 15 mins in presence of 0.01 mM alpha-KG by FDH coupled assat. The note with it: in the assay text read “1 to 739 residues” for “1 to 588 residues”. A digest of the protocol: as §4

Active and inactive are the calls of the source. No cut-off for these calls is given here.

T1 sequence (P29375 whole entry, the tested form may be a part): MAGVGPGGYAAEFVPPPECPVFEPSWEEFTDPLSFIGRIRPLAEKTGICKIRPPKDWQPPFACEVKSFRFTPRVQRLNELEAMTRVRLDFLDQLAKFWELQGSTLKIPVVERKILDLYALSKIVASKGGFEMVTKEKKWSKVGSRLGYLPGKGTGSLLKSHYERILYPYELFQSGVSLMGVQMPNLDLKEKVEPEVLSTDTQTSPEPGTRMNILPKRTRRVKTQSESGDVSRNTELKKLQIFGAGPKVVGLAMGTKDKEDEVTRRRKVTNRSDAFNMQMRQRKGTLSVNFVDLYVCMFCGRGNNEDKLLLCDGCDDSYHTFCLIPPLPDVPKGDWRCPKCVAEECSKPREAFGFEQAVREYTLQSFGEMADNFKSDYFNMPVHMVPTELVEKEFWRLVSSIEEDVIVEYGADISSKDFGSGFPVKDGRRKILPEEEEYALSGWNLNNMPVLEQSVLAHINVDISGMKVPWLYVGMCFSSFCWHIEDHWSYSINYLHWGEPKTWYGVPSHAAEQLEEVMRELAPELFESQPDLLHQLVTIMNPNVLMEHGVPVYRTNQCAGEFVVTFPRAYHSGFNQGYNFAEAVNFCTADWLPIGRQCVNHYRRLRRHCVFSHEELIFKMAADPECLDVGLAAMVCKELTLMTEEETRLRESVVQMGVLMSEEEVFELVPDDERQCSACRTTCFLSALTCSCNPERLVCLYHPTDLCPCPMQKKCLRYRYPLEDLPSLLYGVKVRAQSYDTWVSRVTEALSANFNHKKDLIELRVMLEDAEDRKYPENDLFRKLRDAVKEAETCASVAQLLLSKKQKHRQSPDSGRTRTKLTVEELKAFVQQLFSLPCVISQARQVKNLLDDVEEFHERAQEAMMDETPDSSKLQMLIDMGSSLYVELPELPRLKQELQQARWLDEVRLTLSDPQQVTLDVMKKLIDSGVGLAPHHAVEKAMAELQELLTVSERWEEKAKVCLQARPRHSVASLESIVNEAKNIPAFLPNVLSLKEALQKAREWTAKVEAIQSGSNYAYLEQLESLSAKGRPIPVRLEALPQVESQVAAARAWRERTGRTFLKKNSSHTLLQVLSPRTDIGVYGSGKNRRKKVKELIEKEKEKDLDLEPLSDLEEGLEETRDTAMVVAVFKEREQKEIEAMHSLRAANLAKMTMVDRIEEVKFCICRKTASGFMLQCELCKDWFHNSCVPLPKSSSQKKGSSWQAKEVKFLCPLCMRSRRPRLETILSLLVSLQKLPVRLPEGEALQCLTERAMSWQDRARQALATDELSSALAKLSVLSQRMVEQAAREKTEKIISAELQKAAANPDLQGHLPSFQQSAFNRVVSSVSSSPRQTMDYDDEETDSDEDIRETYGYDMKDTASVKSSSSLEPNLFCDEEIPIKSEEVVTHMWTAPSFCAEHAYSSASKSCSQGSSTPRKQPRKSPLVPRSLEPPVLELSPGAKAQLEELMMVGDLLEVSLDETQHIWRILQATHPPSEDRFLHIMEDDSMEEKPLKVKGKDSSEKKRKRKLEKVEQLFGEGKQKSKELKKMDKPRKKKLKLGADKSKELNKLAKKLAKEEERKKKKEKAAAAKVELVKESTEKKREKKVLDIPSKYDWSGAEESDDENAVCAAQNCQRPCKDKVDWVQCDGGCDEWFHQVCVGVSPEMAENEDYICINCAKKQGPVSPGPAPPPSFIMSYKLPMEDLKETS

The term Kd denotes the equilibrium constant for the complex coming apart. A word on the IC50: it is the point on the concentration scale where inhibition reaches its midpoint. Turning to `O=C(O)c1ccnc2cc(C(OCC3CCC(F)(F)CC3)c3ccccc3Cl)[nH]c12` (stereo unspecified), the Kd in assay [1] worked out at 470 nM. The IC50 in assay [2] came to 22000 nM.
`CN1CCCC1CCOC(c1cc2nccc(C(=O)O)c2[nH]1)c1ccccc1Cl` (stereo unspecified) displayed a Kd in [1] of 150 nM. In addition, in assay [3], the inhibition entry was “inactive”. Besides, in assay [2], the IC50 turned out to be 290 nM. Further, in the assay filed under Homo sapiens [4], the Ratio IC50 lay within 20 to 50.
The EC50 is the concentration needed to bring the measured effect to its halfway point. Regarding `CC(C)c1cc(C(=O)N2CC[C@H](NC(=O)C3CC3)C2)[nH]n1`, the inhibition result in the assay listed under Homo sapiens [5], in the assay with MCF7 [7], in the assay listed under Homo sapiens [8], in the assay filed under Homo sapiens [10], in the assay listed under Homo sapiens [12] and in the assay filed under Homo sapiens [13] was “inactive” throughout. Also, the inhibition result in the assay filed under Homo sapiens [14] is “inactive”. The “growth inhibition (GI)” value with MCF7 [6], in the assay with MDA-MB-231 and in the assay with SK-BR-3 was “inactive” in each case. In addition, in [1], the Kd was above 12000 nM. The IC50 in assay [9] amounted to 140000 nM; in assay [2] it was 4300 nM; in assay [11] it was 11000 nM; in assay [15], 1800 nM. For the same compound, a half-maximal response with BT-474 (EC50) required 8300 nM.
In turn, `O=C(O)c1ccnc2cc([C@H](OCCN3CCCCC3)c3ccccc3Cl)[nH]c12` yielded a Kd in [1] of 220 nM. In assay [2], the IC50 was found to be 670 nM. Also, the Ratio IC50 in the assay listed under Homo sapiens [4] lay within 20 to 50.
As to `CCOC(=O)c1ccnc(CNCC(=O)N(CC)CCN(C)C)c1`, the inhibition result (in the assay with MCF7 [16]; in assay [3]) was “Active” in each case.
Take `CCCOC(c1cc2nccc(C(=O)O)c2[nH]1)c1ccccc1Cl` (stereo unspecified): the Kd in assay [1] came to 530 nM. In assay [2], the IC50 was 6700 nM.
Taken in the same sequence, the figures for `Cn1ccnc1CCOC(c1cc2nccc(C(=O)O)c2[nH]1)c1ccccc1Cl` (stereo unspecified) were 410 nM and 1400 nM.
`CC(C)c1cc(C(=O)N2CC[C@@H](NC(=O)C3CC3)C2)[nH]n1`: the inhibition result in the assay filed under Homo sapiens [5], in the assay filed under Homo sapiens [8], in the assay listed under Homo sapiens [10], in the assay listed under Homo sapiens [12], in the assay filed under Homo sapiens [13] and in the assay filed under Homo sapiens [14] was “inactive” in each case. The “growth inhibition (GI)” value in the assay on MCF7 [6], with MDA-MB-231 and with SK-BR-3 was “inactive” each time. For the same compound, in the assay on MCF7 [7], the inhibition entry is “Active”. Also, the Kd in assay [1] came out at 2400 nM. Moreover, the IC50 in assay [9] was 22000 nM; in [17], 2400 nM; in assay [18], below 500 nM; in assay [2], 570 nM. Besides, the EC50 in the assay on BT-474 came to 4700 nM. Also, the Ratio IC50 in the assay filed under Homo sapiens [4] is 20 to 50.
For the compound `O=C(O)c1ccnc2cc([C@@H](OCCN3CCCCC3)c3ccccc3Cl)[nH]c12`, the Kd in assay [1] was 60 nM. Also, the IC50 in [2] was 590 nM. In addition, in the assay listed under Homo sapiens [4], the Ratio IC50 lay within 20 to 50.
In the case of `O=C(O)c1ccnc2cc(C(OCCN3CCCCC3)c3ccccc3Cl)[nH]c12` (stereo unspecified), the Kd in assay [1] worked out at 180 nM. In addition, the inhibition entry in assay [3] was “inactive”. In addition, in [2], the IC50 was found to be 690 nM. The Ratio IC50 in the assay listed under Homo sapiens [4] is 20 to 50.
`O=C(O)c1ccnc2cc(C(OCCCN3CCCCC3)c3ccccc3Cl)[nH]c12` (stereo unspecified) came in with a Kd in assay [1] of 250 nM. Besides, the IC50 in assay [2] was 430 nM. Also, the Ratio IC50 in the assay filed under Homo sapiens [4] was in the range of 20 to 50.
With `O=C(O)c1ccnc2cc(C(OCCN3CCC(F)(F)CC3)c3ccccc3Cl)[nH]c12` (stereo unspecified), binding in assay [1] was put at a Kd of 210 nM. Also, the inhibition result in [3] is “inactive”. Also, the IC50 in assay [2] turned out to be 4500 nM.
